ChEMBL document CHEMBL1147153, “Development of ruthenium antitumor drugs that overcome multidrug resistance mechanisms” (J Med Chem, 2007)
The source made the active and inactive calls. No cut-off for these calls is given here.

Legend:
A549 [1] = experiment: Cytotoxicity against human A549 cells by MTT assay; format: cell-based
How it was run: (§1)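 Cells plated 24 h, then exposed 72 h to compound at 1-300 µM. Compound was diluted from a fresh DMSO stock (20 mM for A549, HT29, T47D; 10 mM for TS/A, HBL-100) into 5%-serum medium, with at most 0.5% or 1% v/v DMSO respectively. Growth media: DMEM (A549, HT29, T47D), McCoy's 5A (HBL-100). MTT (5 mg/mL in PBS, 2.5 µL/100 µL medium) was added for 2 h at 37 °C; formazan dissolved in DMSO and read at OD 570 nm.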

HT-29 = experiment: Cytotoxicity against human HT29 cells by MTT assay; format: cell-based; how it was run: as §1
T47D = experiment: Cytotoxicity against human T47D cells by MTT assay; format: cell-based; how it was run: as §1
TS/A = experiment: Cytotoxicity against […] TS/A cells by MTT assay; format: cell-based; settings: Mus musculus; how it was run: as §1
[2] = Cytotoxicity against human HBL100 cells by MTT assay; format: cell-based; settings: HBL-100; how it was run: as §1
A549 [3] = experiment: Inhibition of P-gp in A549 cells assessed as drug concentration required to double baseline fluorescence level by calcein-AM uptake assay; format: cell-based; settings: Homo sapiens
How it was run: (§2)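 A549 Pgp activity: cells washed in Hanks salt solution with 10 mM HEPES, preincubated 30 min in that buffer, then 15 min with compound. Calcein-AM (1 µM final) added for a further 60 min; uptake stopped on ice, cells washed cold and lysed 15 min in 1% Triton X-100/PBS. Calcein fluorescence read at ex 485/em 530 nm; reported as F2.0 (concentration doubling baseline fluorescence) or inhibition at 80 µM relative to verapamil.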

P-gp (ABCB1) = P-gp (ABCB1) (Homo sapiens, UniProt P08183); experiment: Inhibition of P-gp in A549 cells at 80 uM by calcein-AM uptake assay relative to verapamil; format: cell-based; settings: probe calcein-AM; how it was run: as §2
Sequence of P-gp (ABCB1) (P08183 whole entry): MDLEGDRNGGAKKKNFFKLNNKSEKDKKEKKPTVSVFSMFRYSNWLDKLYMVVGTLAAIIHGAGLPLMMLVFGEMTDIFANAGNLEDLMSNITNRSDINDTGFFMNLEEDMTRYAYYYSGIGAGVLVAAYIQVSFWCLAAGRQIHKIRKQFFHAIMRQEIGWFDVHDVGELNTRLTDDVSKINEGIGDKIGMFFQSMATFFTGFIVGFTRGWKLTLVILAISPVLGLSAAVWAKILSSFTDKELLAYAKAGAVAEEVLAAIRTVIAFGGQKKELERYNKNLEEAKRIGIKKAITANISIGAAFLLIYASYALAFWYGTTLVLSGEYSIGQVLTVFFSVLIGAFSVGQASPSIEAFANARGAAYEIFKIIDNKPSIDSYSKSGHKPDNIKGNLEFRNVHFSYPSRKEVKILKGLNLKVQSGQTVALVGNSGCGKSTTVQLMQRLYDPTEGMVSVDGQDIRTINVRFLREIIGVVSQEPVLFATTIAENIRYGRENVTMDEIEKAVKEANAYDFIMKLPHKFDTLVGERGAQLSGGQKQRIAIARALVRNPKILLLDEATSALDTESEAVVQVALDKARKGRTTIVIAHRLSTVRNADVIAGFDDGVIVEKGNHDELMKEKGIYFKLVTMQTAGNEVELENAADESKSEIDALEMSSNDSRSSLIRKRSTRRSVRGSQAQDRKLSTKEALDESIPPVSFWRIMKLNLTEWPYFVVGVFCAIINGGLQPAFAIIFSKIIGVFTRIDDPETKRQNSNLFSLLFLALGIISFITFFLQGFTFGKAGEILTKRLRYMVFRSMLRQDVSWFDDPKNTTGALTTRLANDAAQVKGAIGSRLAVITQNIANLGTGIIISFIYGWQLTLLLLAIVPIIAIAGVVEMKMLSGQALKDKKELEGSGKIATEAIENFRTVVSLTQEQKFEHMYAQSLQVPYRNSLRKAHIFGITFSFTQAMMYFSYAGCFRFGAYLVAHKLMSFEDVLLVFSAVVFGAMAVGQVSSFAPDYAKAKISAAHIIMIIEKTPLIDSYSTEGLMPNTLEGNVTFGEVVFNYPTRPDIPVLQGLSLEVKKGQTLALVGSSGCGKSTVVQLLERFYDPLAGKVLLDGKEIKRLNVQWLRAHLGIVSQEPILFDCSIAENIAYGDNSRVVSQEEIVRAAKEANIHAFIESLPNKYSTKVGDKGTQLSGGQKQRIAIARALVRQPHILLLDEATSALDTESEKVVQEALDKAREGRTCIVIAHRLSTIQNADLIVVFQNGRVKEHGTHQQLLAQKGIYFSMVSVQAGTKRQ

A549 [4] = experiment: Drug accumulation in human A549 cells after 1 hrs; format: functional, cell-based
How it was run: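 A549 cells grown on slides were exposed to 100 µM compound for 0.5-4 h, PBS-washed, fixed 5 min in 4% buffered paraformaldehyde, and imaged by fluorescence microscopy under 365 nm irradiation with a 1 s exposure.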

| inhibition at 80 µM (P-gp (ABCB1)) | Compound | IC50 (A549 [1]) | IC50 (HT-29) | IC50 (T47D) | IC50 (TS/A) | IC50 [2] | Activity (A549 [3]) | Activity (A549 [4]) |
| --- | --- | --- | --- | --- | --- | --- | --- | --- |
| 24% | O=C(Cn1ccnc1)N1c2ccccc2Oc2ccccc21 [PHENOXIMID] | > 100 µM | 17 µM | 95 µM | 30 µM | 23 µM | > 100 µM |  |
| 65% | O=C(Cn1cnc2ccccc21)N1c2ccccc2Oc2ccccc21 [PHENOXBENZIMID] | 75 µM | 33 µM | 91 µM | 51 µM | > 100 µM | 23 µM |  |
|  | COc1ccc(CCN(C)CCCC(C#N)(c2ccc(OC)c(OC)c2)C(C)C)cc1OC (stereo not drawn) |  |  |  |  |  | 7 µM |  |
| 18% | c1ccc2c(-n3ccnc3)c3ccccc3cc2c1 | 75 µM | 45 µM | 34 µM | 101 µM | 221 µM | > 100 µM | Active |
|  | O=C(CCl)N1c2ccccc2Oc2ccccc21 | > 100 µM | 11 µM | 7 µM | 40 µM | 29 µM |  |  |
